Data: ChEMBL document CHEMBL2346629, “Discovery and characterization of novel allosteric FAK inhibitors” (Eur J Med Chem, 2013)

Tests used:
[1] = biological target: Tyrosine-protein kinase BTK (Homo sapiens) (UniProt Q06187); experiment: Inhibition of BTK (unknown origin) using [gamma-33P]ATP assessed as residual activity at 3 uM
Outline: (§1)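 Radiometric profiling across 288 kinases (261 wild-type, 27 mutant), run as an outsourced service. Inhibition read out as [gamma-33P]ATP incorporation into substrate.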

[2] = biological target: Homeodomain-interacting protein kinase 2 (Homo sapiens) (UniProt Q9H2X6); experiment: Inhibition of HIPK2 (unknown origin) using [gamma-33P]ATP assessed as residual activity at 3 uM
Outline: (§2)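 Radiometric kinase profiling service covering 288 kinases (261 wild-type, 27 mutant). Inhibition was read as incorporation from [γ-³³P]ATP.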

[3] = biological target: Insulin-like growth factor 1 receptor (Homo sapiens) (UniProt P08069); experiment: Inhibition of IGF-1R (unknown origin) using [gamma-33P]ATP assessed as residual activity at 3 uM; outline: as §2
[4] = biological target: Protein kinase C theta type (Homo sapiens) (UniProt Q04759); experiment: Inhibition of PKCtheta (unknown origin) using [gamma-33P]ATP assessed as residual activity at 3 uM
[5] = biological target: Insulin receptor-related protein (Homo sapiens) (UniProt P14616); experiment: Inhibition of IRR (unknown origin) using [gamma-33P]ATP assessed as residual activity at 3 uM; outline: as §2
[6] = biological target: Tyrosine-protein kinase JAK3 (Homo sapiens) (UniProt P52333); experiment: Inhibition of JAK3 (unknown origin) using [gamma-33P]ATP assessed as residual activity at 3 uM; outline: as §2
[7] = biological target: Dual specificity protein kinase CLK3 (Homo sapiens) (UniProt P49761); experiment: Inhibition of CLK3 (unknown origin) using [gamma-33P]ATP assessed as residual activity at 3 uM
Outline: (§3)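 Reaction Biology HotSpot radiometric profiling panel of 288 kinases (261 wild-type, 27 mutant). Kinase activity was read out by incorporation of [γ-33P]ATP.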

[8] = biological target: Aurora kinase A (Homo sapiens) (UniProt O14965); experiment: Inhibition of Aurora A (unknown origin) using [gamma-33P]ATP assessed as residual activity at 3 uM; outline: as §1
[9] = biological target: Serine/threonine-protein kinase PAK 1 (Homo sapiens) (UniProt Q13153); experiment: Inhibition of PAK1 (unknown origin) using [gamma-33P]ATP assessed as residual activity at 3 uM
[10] = biological target: cGMP-dependent protein kinase 1 (Homo sapiens) (UniProt Q13976); experiment: Inhibition of PKG1b (unknown origin) using [gamma-33P]ATP assessed as residual activity at 3 uM
[11] = tested on: Mast/stem cell growth factor receptor Kit (Homo sapiens), P10721 [V560G]; experiment: Inhibition of c-Kit V560G mutant (unknown origin) using [gamma-33P]ATP assessed as residual activity at 3 uM
[12] = biological target: Serine/threonine-protein kinase Sgk3 (Homo sapiens) (UniProt Q96BR1); experiment: Inhibition of SGK3 (unknown origin) using [gamma-33P]ATP assessed as residual activity at 3 uM
[13] = biological target: Mitogen-activated protein kinase 11 (Homo sapiens) (UniProt Q15759); experiment: Inhibition of P38b (unknown origin) using [gamma-33P]ATP assessed as residual activity at 3 uM
[14] = biological target: Homeodomain-interacting protein kinase 4 (Homo sapiens) (UniProt Q8NE63); experiment: Inhibition of HIPK4 (unknown origin) using [gamma-33P]ATP assessed as residual activity at 3 uM; outline: as §2
[15] = biological target: Myosin light chain kinase 2, skeletal/cardiac muscle (Homo sapiens) (UniProt Q9H1R3); experiment: Inhibition of MLCK2 (unknown origin) using [gamma-33P]ATP assessed as residual activity at 3 uM
Outline: (§4)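 Contract radiometric panel screen of 288 kinases (261 wild-type, 27 mutant). Inhibition was read by [gamma-33P]ATP radioactivity incorporation.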

[16] = biological target: Mitogen-activated protein kinase kinase kinase 20 (Homo sapiens) (UniProt Q9NYL2); experiment: Inhibition of ZAK (unknown origin) using [gamma-33P]ATP assessed as residual activity at 3 uM
[17] = biological target: Macrophage-stimulating protein receptor (Homo sapiens) (UniProt Q04912); experiment: Inhibition of RON (unknown origin) using [gamma-33P]ATP assessed as residual activity at 3 uM
[18] = biological target: Tyrosine-protein kinase receptor UFO (Homo sapiens) (UniProt P30530); experiment: Inhibition of AXL (unknown origin) using [gamma-33P]ATP assessed as residual activity at 3 uM; outline: as §1
[19] = tested on: Tyrosine-protein kinase ABL1 (Homo sapiens), P00519 [Y253F]; experiment: Inhibition of ABL1 Y253F mutant (unknown origin) using [gamma-33P]ATP assessed as residual activity at 3 uM; outline: as §1
[20] = biological target: Cyclin-dependent kinase 1/cyclin B1 (Homo sapiens) (UniProt P06493+P14635); experiment: Inhibition of CDK1/cyclinB (unknown origin) using [gamma-33P]ATP assessed as residual activity at 3 uM; type: protein-complex assay; outline: as §1
[21] = biological target: Dual specificity mitogen-activated protein kinase kinase 2 (Homo sapiens) (UniProt P36507); experiment: Inhibition of MEK2 (unknown origin) using [gamma-33P]ATP assessed as residual activity at 3 uM; outline: as §4
[22] = biological target: Serine/threonine-protein kinase pim-1 (Homo sapiens) (UniProt P11309); experiment: Inhibition of PIM1 (unknown origin) using [gamma-33P]ATP assessed as residual activity at 3 uM
[23] = biological target: NUAK family SNF1-like kinase 1 (Homo sapiens) (UniProt O60285); experiment: Inhibition of ARK5 (unknown origin) using [gamma-33P]ATP assessed as residual activity at 3 uM; outline: as §1
[24] = biological target: Rho-associated protein kinase 1 (Homo sapiens) (UniProt Q13464); experiment: Inhibition of ROCK1 (unknown origin) using [gamma-33P]ATP assessed as residual activity at 3 uM
[25] = biological target: Casein kinase II subunit alpha (Homo sapiens) (UniProt P68400); experiment: Inhibition of CK2a (unknown origin) using [gamma-33P]ATP assessed as residual activity at 3 uM; outline: as §3
[26] = biological target: Mitogen-activated protein kinase kinase kinase kinase 4 (Homo sapiens, UniProt O95819); experiment: Inhibition of HGK (unknown origin) using [gamma-33P]ATP assessed as residual activity at 3 uM
[27] = biological target: Misshapen-like kinase 1 (Homo sapiens) (UniProt Q8N4C8); experiment: Inhibition of MINK (unknown origin) using [gamma-33P]ATP assessed as residual activity at 3 uM; outline: as §4
[28] = biological target: Serine/threonine-protein kinase PAK 6 (Homo sapiens) (UniProt Q9NQU5); experiment: Inhibition of PAK6 (unknown origin) using [gamma-33P]ATP assessed as residual activity at 3 uM
[29] = biological target: Ephrin type-B receptor 2 (Homo sapiens) (UniProt P29323); experiment: Inhibition of EPHB2 (unknown origin) using [gamma-33P]ATP assessed as residual activity at 3 uM; outline: as §3
[30] = biological target: Vascular endothelial growth factor receptor 3 (Homo sapiens) (UniProt P35916); experiment: Inhibition of FLT4 (unknown origin) using [gamma-33P]ATP assessed as residual activity at 3 uM; outline: as §2
[31] = biological target: Megakaryocyte-associated tyrosine-protein kinase (Homo sapiens) (UniProt P42679); experiment: Inhibition of CTK (unknown origin) using [gamma-33P]ATP assessed as residual activity at 3 uM; outline: as §3
Sequence of Megakaryocyte-associated tyrosine-protein kinase (Homo sapiens) (P42679 whole entry): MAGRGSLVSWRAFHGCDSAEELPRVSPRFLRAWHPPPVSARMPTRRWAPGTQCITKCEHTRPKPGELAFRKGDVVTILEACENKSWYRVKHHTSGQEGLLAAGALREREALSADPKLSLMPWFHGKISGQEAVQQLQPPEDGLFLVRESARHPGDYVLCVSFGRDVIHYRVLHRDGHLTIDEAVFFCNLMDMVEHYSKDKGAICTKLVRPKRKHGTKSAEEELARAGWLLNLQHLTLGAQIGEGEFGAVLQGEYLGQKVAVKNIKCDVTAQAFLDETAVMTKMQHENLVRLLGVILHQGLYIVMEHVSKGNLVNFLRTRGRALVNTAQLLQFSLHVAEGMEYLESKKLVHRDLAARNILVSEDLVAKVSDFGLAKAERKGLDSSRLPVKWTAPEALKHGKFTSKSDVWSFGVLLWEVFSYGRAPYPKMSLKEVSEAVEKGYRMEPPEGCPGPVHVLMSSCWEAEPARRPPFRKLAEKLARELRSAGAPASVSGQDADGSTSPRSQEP

Sequence of Serine/threonine-protein kinase pim-1 (Homo sapiens) (P11309 whole entry, looked up): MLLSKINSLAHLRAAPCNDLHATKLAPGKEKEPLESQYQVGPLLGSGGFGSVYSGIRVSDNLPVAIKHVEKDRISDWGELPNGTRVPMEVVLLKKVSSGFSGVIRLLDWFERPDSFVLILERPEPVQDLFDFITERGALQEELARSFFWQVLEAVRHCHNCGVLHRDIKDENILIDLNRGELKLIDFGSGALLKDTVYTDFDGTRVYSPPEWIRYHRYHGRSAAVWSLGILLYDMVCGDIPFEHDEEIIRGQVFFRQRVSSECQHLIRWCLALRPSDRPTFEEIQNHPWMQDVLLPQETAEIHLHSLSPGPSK
Sequence of Mast/stem cell growth factor receptor Kit (Homo sapiens), P10721 [V560G] (P10721 whole entry V560G): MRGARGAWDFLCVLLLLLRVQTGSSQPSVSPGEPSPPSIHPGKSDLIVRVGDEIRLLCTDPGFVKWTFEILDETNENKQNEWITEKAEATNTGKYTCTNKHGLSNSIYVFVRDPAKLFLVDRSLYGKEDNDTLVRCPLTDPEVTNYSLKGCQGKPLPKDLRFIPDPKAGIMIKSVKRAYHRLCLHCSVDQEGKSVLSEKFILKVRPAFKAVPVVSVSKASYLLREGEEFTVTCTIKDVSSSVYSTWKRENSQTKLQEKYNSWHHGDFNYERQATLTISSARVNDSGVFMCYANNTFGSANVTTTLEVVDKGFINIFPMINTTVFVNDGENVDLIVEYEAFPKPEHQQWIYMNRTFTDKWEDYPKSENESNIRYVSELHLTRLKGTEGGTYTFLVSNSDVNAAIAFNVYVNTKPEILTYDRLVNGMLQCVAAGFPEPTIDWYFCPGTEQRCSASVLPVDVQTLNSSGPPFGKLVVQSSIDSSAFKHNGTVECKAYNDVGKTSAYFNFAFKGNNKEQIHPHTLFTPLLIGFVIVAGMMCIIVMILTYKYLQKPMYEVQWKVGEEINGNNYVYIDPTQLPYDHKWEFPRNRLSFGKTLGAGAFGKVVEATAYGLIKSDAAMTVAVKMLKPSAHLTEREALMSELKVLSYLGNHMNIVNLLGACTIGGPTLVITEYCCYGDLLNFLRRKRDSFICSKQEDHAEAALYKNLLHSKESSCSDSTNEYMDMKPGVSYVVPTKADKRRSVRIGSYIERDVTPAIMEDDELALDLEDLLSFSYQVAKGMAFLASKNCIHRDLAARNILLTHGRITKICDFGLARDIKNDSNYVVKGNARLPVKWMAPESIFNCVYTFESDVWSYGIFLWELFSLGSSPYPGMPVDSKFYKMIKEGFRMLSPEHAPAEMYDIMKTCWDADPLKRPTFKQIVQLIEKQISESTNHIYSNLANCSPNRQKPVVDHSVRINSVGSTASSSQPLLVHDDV
Sequence of Homeodomain-interacting protein kinase 4 (Homo sapiens) (Q8NE63 whole entry): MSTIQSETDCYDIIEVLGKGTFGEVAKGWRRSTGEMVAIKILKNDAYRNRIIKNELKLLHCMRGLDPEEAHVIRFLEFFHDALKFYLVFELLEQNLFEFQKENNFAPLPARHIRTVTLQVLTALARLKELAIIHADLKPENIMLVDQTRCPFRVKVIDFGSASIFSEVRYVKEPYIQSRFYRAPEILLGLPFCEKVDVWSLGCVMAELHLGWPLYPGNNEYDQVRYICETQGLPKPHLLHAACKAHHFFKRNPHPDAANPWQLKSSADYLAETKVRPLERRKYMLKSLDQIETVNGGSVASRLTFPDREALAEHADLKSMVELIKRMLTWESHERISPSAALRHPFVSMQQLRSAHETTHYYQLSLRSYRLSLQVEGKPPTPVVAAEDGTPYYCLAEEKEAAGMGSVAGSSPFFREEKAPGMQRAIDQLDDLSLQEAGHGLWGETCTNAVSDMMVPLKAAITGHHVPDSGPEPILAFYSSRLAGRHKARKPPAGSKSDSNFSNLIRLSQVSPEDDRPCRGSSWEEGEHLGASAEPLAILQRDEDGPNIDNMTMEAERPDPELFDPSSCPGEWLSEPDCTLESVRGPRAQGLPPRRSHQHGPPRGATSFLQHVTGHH
Sequence of Tyrosine-protein kinase JAK3 (Homo sapiens) (P52333 whole entry): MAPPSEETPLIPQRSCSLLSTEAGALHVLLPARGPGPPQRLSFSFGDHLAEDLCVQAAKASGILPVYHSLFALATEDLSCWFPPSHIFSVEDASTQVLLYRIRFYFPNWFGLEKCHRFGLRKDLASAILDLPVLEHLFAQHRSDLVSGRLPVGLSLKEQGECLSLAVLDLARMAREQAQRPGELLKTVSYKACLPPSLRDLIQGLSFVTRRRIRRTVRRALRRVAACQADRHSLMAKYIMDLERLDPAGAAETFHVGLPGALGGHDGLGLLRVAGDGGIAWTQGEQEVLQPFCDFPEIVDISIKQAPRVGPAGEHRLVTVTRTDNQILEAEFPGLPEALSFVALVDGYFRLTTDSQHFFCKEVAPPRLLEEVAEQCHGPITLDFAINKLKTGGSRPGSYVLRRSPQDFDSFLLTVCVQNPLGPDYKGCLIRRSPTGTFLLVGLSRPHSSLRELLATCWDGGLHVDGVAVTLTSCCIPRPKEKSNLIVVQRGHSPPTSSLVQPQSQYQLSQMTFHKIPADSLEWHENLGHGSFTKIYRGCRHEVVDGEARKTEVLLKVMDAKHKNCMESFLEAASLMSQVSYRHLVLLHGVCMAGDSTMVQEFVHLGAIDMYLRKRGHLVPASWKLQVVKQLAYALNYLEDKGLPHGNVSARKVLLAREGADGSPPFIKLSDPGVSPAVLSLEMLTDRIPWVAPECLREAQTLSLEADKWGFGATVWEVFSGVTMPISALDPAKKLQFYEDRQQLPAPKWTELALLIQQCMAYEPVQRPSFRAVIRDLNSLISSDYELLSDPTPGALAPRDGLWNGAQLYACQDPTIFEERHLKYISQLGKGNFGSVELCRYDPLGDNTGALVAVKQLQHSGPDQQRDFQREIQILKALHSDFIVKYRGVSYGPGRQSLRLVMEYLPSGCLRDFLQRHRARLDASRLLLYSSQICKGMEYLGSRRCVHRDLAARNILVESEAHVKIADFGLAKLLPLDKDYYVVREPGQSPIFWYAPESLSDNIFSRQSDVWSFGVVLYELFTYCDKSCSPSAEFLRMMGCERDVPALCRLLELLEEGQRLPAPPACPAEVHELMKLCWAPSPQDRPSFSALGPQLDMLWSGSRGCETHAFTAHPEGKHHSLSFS
Sequence of Tyrosine-protein kinase BTK (Homo sapiens) (Q06187 whole entry): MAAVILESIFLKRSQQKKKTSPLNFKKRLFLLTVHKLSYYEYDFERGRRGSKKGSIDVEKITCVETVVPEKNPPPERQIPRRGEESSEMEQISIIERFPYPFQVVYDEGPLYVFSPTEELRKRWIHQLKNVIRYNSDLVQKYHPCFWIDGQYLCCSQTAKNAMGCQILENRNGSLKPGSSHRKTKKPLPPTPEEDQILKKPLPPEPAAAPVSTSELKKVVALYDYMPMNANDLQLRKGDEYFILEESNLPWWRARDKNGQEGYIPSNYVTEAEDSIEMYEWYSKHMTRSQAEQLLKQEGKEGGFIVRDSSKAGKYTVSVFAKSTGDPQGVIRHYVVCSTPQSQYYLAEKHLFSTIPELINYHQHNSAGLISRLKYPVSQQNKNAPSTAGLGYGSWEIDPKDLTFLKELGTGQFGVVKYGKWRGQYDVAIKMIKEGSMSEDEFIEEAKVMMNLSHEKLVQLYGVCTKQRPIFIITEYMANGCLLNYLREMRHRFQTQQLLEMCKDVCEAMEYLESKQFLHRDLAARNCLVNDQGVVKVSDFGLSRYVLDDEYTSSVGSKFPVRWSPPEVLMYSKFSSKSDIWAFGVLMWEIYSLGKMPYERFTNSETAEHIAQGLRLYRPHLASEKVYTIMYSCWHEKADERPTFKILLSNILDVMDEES
Sequence of Cyclin-dependent kinase 1/cyclin B1 (Homo sapiens) (P06493 whole entry, looked up): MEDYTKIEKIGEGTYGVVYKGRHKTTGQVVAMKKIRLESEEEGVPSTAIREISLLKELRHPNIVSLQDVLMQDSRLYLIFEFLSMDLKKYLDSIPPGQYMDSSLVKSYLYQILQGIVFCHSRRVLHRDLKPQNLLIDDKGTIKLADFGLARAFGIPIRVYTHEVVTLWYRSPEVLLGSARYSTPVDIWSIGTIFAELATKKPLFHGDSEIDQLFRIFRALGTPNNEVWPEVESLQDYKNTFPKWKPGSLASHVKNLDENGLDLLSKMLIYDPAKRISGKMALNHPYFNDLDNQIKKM
Sequence of Cyclin-dependent kinase 1/cyclin B1 (Homo sapiens) (P14635 whole entry, looked up): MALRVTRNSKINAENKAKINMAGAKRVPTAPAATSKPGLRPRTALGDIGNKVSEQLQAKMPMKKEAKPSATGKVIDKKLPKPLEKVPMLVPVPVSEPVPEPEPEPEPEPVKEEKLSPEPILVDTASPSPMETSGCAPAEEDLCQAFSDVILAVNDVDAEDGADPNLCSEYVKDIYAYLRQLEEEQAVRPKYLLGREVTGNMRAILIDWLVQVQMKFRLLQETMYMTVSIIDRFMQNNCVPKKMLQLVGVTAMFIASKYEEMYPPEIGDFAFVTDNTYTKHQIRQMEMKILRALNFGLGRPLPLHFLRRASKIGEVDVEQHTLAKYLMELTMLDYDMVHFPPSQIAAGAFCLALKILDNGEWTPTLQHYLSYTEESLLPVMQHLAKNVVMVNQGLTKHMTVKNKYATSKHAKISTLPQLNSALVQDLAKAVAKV

CCc1ccc(-c2ccc3c(c2)-c2[nH]ncc2S(=O)(=O)N3C)cc1
Activity [1]: 95% | Activity [2]: 101% | Activity [3]: 87% | Activity [4]: 98% | Activity [5]: 100% | Activity [6]: 94% | Activity [7]: 95% | Activity [8]: 90% | Activity [9]: 80% | Activity [10]: 102% | Activity [11]: 72% | Activity [12]: 93% | Activity [13]: 103% | Activity [14]: 91% | Activity [15]: 96% | Activity [16]: 96% | Activity [17]: 98% | Activity [18]: 89% | Activity [19]: 68% | Activity [20]: 83% | Activity [21]: 89% | Activity [22]: 96% | Activity [23]: 84% | Activity [24]: 94% | Activity [25]: 89% | Activity [26]: 25% | Activity [27]: 55% | Activity [28]: 97% | Activity [29]: 95% | Activity [30]: 80% | Activity [31]: 96%
